Assay results: paper PMC5797669 (Cellular signalling, 2016)
Where no end group is shown, it is not given here.

Key:
[1] = biological target: hY4R point mutant T^7.87/90A, C-terminally fused to RLuc8 (human) (UniProt P50391); experiment: FRET or BRET
[2] = biological target: hY4R deletion mutant Δ7.97, C-terminally fused to RLuc8 (human) (UniProt P50391); experiment: FRET or BRET
[3] = biological target: hY4R point mutant E^7.78/79/81A, C-terminally fused to RLuc8 (human) (UniProt P50391); experiment: FRET or BRET
Chain of hY4R point mutant E^7.78/79/81A, C-terminally fused to RLuc8 (human) (P50391 whole entry, change not shown, the tested form may be a part): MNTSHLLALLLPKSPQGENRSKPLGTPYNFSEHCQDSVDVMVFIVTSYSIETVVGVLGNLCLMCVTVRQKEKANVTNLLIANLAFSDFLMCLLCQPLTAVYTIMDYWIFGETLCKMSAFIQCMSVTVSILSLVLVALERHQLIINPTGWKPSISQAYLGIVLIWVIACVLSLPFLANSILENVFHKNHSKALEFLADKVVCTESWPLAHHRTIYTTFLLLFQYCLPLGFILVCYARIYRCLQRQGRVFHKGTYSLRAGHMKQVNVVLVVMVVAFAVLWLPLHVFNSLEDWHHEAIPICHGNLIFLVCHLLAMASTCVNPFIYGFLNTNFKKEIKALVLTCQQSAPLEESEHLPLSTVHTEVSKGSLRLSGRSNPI

[4] = biological target: hY4R point mutant S^7.80/86A, C-terminally fused to RLuc8 (human) (UniProt P50391); experiment: FRET or BRET
Chain of hY4R point mutant S^7.80/86A, C-terminally fused to RLuc8 (human) (P50391 whole entry, change not shown, the tested form may be a part): as above

[5] = biological target: hY4R point mutant S^7.100/103A, C-terminally fused to RLuc8 (human) (UniProt P50391); experiment: FRET or BRET
Chain of hY4R point mutant S^7.100/103A, C-terminally fused to RLuc8 (human) (P50391 whole entry, stated change not applied, the tested form may be a part): as the sequence (P50391 whole entry, change not shown, the tested form may be a part) above

[6] = biological target: hY4R deletion mutant Δ7.78, C-terminally fused to RLuc8 (human) (UniProt P50391); experiment: FRET or BRET
Chain of hY4R deletion mutant Δ7.78, C-terminally fused to RLuc8 (human) (P50391 whole entry, stated change not applied, the tested form may be a part): as the sequence (P50391 whole entry, change not shown, the tested form may be a part) above

[7] = biological target: hY4R deletion mutant Δ7.93, C-terminally fused to RLuc8 (human) (UniProt P50391); experiment: FRET or BRET
Chain of hY4R deletion mutant Δ7.93, C-terminally fused to RLuc8 (human) (P50391 whole entry, stated change not applied, the tested form may be a part): as the sequence (P50391 whole entry, change not shown, the tested form may be a part) above

[8] = biological target: hY4R point mutant S^7.93/96A, C-terminally fused to RLuc8 (human) (UniProt P50391); experiment: FRET or BRET
Chain of hY4R point mutant S^7.93/96A, C-terminally fused to RLuc8 (human) (P50391 whole entry, stated change not applied, the tested form may be a part): as the sequence (P50391 whole entry, change not shown, the tested form may be a part) above

hY4R S^7.100/103A = hY4R S^7.100/103A (Homo sapiens, UniProt P50391, S369A/S372A); experiment: TAMRA-hPP ligand uptake by fluorescence microscopy; format: cell-based; settings: HEK293, 100 nM, 60 min, acidic wash pH 3.0, Mean ± S.E.M., n ≥ 4
Chain of hY4R S^7.100/103A (P50391 whole entry S369A/S372A): as the sequence (P50391 whole entry, change not shown, the tested form may be a part) above, with S369A, S372A counted along it
Procedure, shortened: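 HEK293 cells on slides at 70–80% confluence, transfected (Lipofectamine 2000) with 1 µg receptor plasmid. Next day, starved 30 min at 37 °C in Opti-MEM, optionally with Hoechst33342. […] Intracellular fluorescence quantified per cell, ≥10 cells per experiment.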

hY4R point mutants = experiment: [^125I]-hPP cell surface binding assay; set-up: species or system human; settings: all point mutants; HEK293; compared to WT (set to 100%)
Procedure, shortened: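 EYFP-fused receptor constructs transiently expressed in HEK293: 7 µg receptor DNA per 6-well by Lipofectamine 2000. Cells re-seeded next day into poly-D-lysine-coated 48-well plates and grown to confluence. Specific [125I]-hPP binding of each mutant expressed relative to wild-type receptor specific binding.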

[9] = biological target: N-terminally HA-tagged hY4R wild type fused to enhanced yellow fluorescent protein (human, UniProt P50391 1-375); experiment: radioligand binding
Chain of N-terminally HA-tagged hY4R wild type fused to enhanced yellow fluorescent protein (P50391 whole entry, the tested form may be a part): as the sequence (P50391 whole entry, change not shown, the tested form may be a part) above

Chain of Bovine arrestin-3 N-terminally fused to Venus (P32120 whole entry, the tested form may be a part): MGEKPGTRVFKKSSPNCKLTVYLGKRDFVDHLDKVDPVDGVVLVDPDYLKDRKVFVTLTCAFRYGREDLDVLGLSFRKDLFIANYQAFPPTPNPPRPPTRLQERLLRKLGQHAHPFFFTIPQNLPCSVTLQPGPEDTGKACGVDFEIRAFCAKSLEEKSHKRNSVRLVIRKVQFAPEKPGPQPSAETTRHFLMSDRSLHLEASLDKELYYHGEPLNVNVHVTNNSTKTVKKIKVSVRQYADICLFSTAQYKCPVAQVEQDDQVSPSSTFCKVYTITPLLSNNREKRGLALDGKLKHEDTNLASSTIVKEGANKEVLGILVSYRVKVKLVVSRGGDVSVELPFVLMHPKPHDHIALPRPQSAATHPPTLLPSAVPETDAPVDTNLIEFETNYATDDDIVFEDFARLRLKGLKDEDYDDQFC
Chain of hY4R point mutant T^7.87/90A, C-terminally fused to RLuc8 (human) (P50391 whole entry, stated change not applied, the tested form may be a part): as the sequence (P50391 whole entry, change not shown, the tested form may be a part) above
Chain of hY4R deletion mutant Δ7.97, C-terminally fused to RLuc8 (human) (P50391 whole entry, stated change not applied, the tested form may be a part): as the sequence (P50391 whole entry, change not shown, the tested form may be a part) above

With “Bovine arrestin-3 N-terminally fused to Venus (from UniProt P32120 1-420) (natural protein)” the arr-3 recruitment, maximum net BRET (% of WT) [1] was 51%, the arr-3 recruitment, maximum net BRET (% of WT) [2] was 186% and the arr-3 recruitment, maximum net BRET (% of WT) [3] was 25%. The arr-3 recruitment, maximum net BRET (% of WT) [4] was 33%, the arr-3 recruitment, maximum net BRET (% of WT) [5] was 95% and the arr-3 recruitment, maximum net BRET (% of WT) [6] was 1%. For the same molecule, the arr-3 recruitment, maximum net BRET (% of WT) [7] was 174% and the arr-3 recruitment, maximum net BRET (% of WT) [8] was 49%.

With “TAMRA-hPP: hPP-derivative that was N-terminally modified with a TAMRA fluorophore” the “TAMRA-hPP uptake (intracellular fluorescence)” value (hY4R S^7.100/103A) was 78 ± 11%.

For “[^125I]-hPP: radioligand used in binding experiments”, the “cell surface expression ([^125I]-hPP binding)” value (hY4R point mutants) was greater than 78%.

APLEPVYPGDNATPEQMAQYAADLRRYINMLTRPRY-NH2 (peptide, UniProt P01298 30-65, looked up, also: 125I label (position not given here)) [[^125I]-labelled human pancreatic polypeptide] was tested, and the “specific binding (% of WT)” value [9] was 100%.
